Data: ChEMBL document CHEMBL3414541, “Discovery of new thienopyrimidinone derivatives displaying antimalarial properties toward both erythrocytic and hepatic stages of Plasmodium” (Eur J Med Chem, 2015)

How the values were obtained:
[1] = (§1) Cytotoxicity against human HepG2 cells assessed as cell viability after 72 hrs by MTT assay; assay type: cell-based; details: HepG2 cells
Outline: (§2)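 Cells were kept in RPMI with 10% FBS. 5×10^3 cells/well were settled 24 h, then exposed to compound from DMSO (final <0.5%): CHO for 24 h, HepG2 for 72 h, in duplicate. Wells were checked for precipitate. MTT was added for 2 h at 37 °C, formazan dissolved in DMSO, and A570 read (630 nm reference). Viability is % of untreated cells; CC50 from non-linear regression, mean of three experiments.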

Plasmodium falciparum [2] = experiment: Antiplasmodial activity against chloroquine-sensitive Plasmodium falciparum 3D7 infected in human erythrocytes assessed as parasite growth inhibition after 72 hrs by SYBR Green I dye-based fluorescence assay; assay type: functional, organism-based
Outline: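 Parasites grown in A+ human erythrocytes (2.5% haematocrit) in RPMI 1640 with 25 mM HEPES, 25 mM NaHCO3 and 10% A+ serum, at 37 °C under 6% CO2/14% O2/80% N2. Rings were sorbitol-synchronized. Compounds in DMSO (<0.5% final) were incubated 72 h at 2% haematocrit and 1% parasitaemia. SYBR Green lysis read at ex 497/em 520 nm; duplicates; IC50 from three independent experiments.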

Plasmodium falciparum [3] = experiment: Antiplasmodial activity against multi-drug resistant Plasmodium falciparum K1 infected in human erythrocytes assessed as parasite growth inhibition after 72 hrs by SYBR Green I dye-based fluorescence assay; assay type: functional, organism-based; details: read-out: IC50
[4] = Selectivity index, ratio of CC50 for human HepG2 cells to IC50 for chloroquine-sensitive Plasmodium falciparum 3D7 infected in human erythrocytes; assay type: functional
Outline: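 SI = HepG2 CC50 (72 h MTT) / P. falciparum IC50. […] Cultures were exposed 72 h at 37 °C to compound (DMSO final <0.5%), in duplicate. Growth was read by SYBR Green I lysis fluorescence (ex 497, em 520 nm), from three independent experiments.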

Plasmodium yoelii = experiment: Antiplasmodial activity against liver stage of Plasmodium yoelii 17X NL sporozoites infected in human HepG2 cells expressing CD81 after 48 hrs by DAPI staining-based immunofluorescence analysis; assay type: functional, organism-based; details: HepG2, 48 h
Outline: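 HepG2/CD81 cells were grown in D-MEM with 10% FBS. 25×10^3 cells/well went on collagen-coated wells; after 24 h they received compound and 5000 P. yoelii sporozoites together, then were spun 900 × g for 10 min at 4 °C. Treatment was renewed at 3 h and 24 h. At 48 h cells were methanol-fixed, stained with anti-HSP70 immunofluorescence, and parasites counted by microscopy. IC50 is 50% fewer parasites than in 0.5% DMSO controls.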

[5] = Cytotoxicity against human HepG2 cells expressing CD81 assessed as cell viability after 72 hrs by MTT assay; assay type: cell-based
[6] = Selectivity index, ratio of CC50 for human HepG2 cells expressing CD81 to IC50 for liver stage of Plasmodium yoelii 17X NL sporozoites infected in human HepG2 cells expressing CD81; assay type: functional
[7] = Selectivity index, ratio of CC50 for human HepG2 cells to IC50 for multi-drug resistant Plasmodium falciparum K1 infected in human erythrocytes
HepG2 = experiment: as §1; assay type: cell-based; details: hepg2, 72 h, 72 h, read-out: CC50; outline: as §2
Leishmania donovani = experiment: Antileishmanial activity against promastigote stage of Leishmania donovani assessed as parasite growth inhibition after 72 hrs by MTT assay; assay type: functional, organism-based
Outline: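 L. donovani promastigotes were grown at 27 °C in Schneider's medium with 10% FBS. 1×10^6 log-phase cells/well were exposed to compound from DMSO (final <0.5% v/v) for 72 h at 27 °C, in duplicate. MTT was then added for 6 h, formazan dissolved in DMSO, and A570 read (630 nm reference). IC50 came from non-linear regression, mean of three independent experiments.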

Toxoplasma gondii = experiment: Antitoxoplasmic activity against tachyzoite stage of Toxoplasma gondii PRU transfected with beta galactosidase infected in HFF assessed as parasite growth inhibition after 96 hrs by colorimetric microtiter assay; assay type: functional
Outline: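 Confluent HFF monolayers (1×10^4 seeded) were infected with 2×10^3 PRU-β-Gal tachyzoites for 3 h. Compounds from DMSO (final <0.5%) were then added in triplicate for 96 h at 37 °C. CPRG was added at 500 µM final for 24 h more, then A570 read (630 nm reference). IC50 came from non-linear regression, mean of three experiments.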

Salmonella typhimurium [8] = experiment: Mutagenicity in Salmonella typhimurium TA97A at 2.5 mM after 1 hr by Ames test in absence of S9 fraction; assay type: toxicity, organism-based; details: salmonella enterica subsp. enterica serovar typhimurium, 2500 µM
Outline: (§3)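 Tester strains were grown overnight in nutrient broth. 0.1 mL culture was incubated 1 h at 37 °C with shaking with compound (2.5–25 mM DMSO solutions), with or without 4% S9 mix. Top agar was added and the mix plated on Vogel-Bonner agar. Revertants were counted after 48 h at 37 °C in the dark. A twofold rise over spontaneous revertants counts as mutagenic.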

Salmonella typhimurium [9] = experiment: Mutagenicity in Salmonella typhimurium TA100 at 2.5 mM after 1 hr by Ames test in absence of S9 fraction; assay type: toxicity, organism-based; details: salmonella enterica subsp. enterica serovar typhimurium, 2500 µM; outline: as §3
Salmonella typhimurium [10] = experiment: Mutagenicity in Salmonella typhimurium TA97A at 2.5 mM after 1 hr by Ames test in presence of S9 fraction; assay type: toxicity, organism-based; details: salmonella enterica subsp. enterica serovar typhimurium, s9, 1 h, 2500 µM
Outline: (§4)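 Tester strains were grown overnight in nutrient broth. Top agar was added and the mix plated on Vogel-Bonner agar. Revertants were counted after 48 h at 37 °C in the dark. A twofold rise over spontaneous revertants counts as mutagenic.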

Salmonella typhimurium [11] = experiment: Mutagenicity in Salmonella typhimurium TA100 at 2.5 mM after 1 hr by Ames test in presence of S9 fraction; assay type: toxicity, organism-based; details: salmonella enterica subsp. enterica serovar typhimurium, s9, 1 h, 2500 µM; outline: as §4
[12] = Genotoxicity in DNA (unknown origin) incubated for 24 hrs in dark condition by methyl green displacement assay
Outline: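 DNA-methyl green (4 mg in 20 mL 0.05 M Tris-HCl pH 7.5 with 7.5 mmol/L MgSO4) was shaken 24 h at 37 °C. It was then added to compound from DMSO (final <0.5%). A630 was read, and read again after 24 h at room temperature in the dark. DC50 is the concentration displacing 50% of methyl green.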

[13] = Inhibition of hemozoin polymerization after 24 hrs by spectroscopic analysis; assay type: functional
Outline: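 Hemozoin (4 mM solution in 0.1 M NaOH) was mixed with compound at drug:heme ratios of 1:1 to 8:1, in triplicate. Acetic acid was added to pH 3, and samples were incubated 24 h at 37 °C. Soluble, DMSO-soluble and pellet fractions were separated by centrifugation. Each fraction was quantified at A405 against a hemozoin standard curve. IC50 is 50% decrease in polymerization.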

[14] = Inhibition of Plasmodium falciparum DHFR after 48 hrs
Outline: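 Recombinant S. cerevisiae whose own DHFR is replaced by the P. falciparum DHFR domain was used. 1×10^4 cells were grown in YEPD with compound from DMSO (final <0.5%) at 30 °C for 48 h, in duplicate. Growth was read as A660. IC50 (50% growth inhibition) came from non-linear regression.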

Plasmodium falciparum [15] = experiment: Antiplasmodial activity against multi-drug resistant Plasmodium falciparum K1 infected in human erythrocytes assessed as parasite growth inhibition after 72 hrs by SYBR Green I dye-based fluorescence assay in presence of ascorbic acid; assay type: functional, organism-based; details: K1, 72 h
Outline: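 Same SYBR Green I 72 h growth assay on the K1 strain (2% haematocrit, 1% parasitaemia, 37 °C, 6% CO2/14% O2/80% N2, DMSO <0.5%), with 800 µM ascorbic acid in the medium as radical trap. Duplicates; artesunate as positive control; IC50 derived.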

Plasmodium berghei = experiment: Antiplasmodial activity against chloroquine-sensitive Plasmodium berghei NK65 infected in Swiss mouse assessed as reduction in parasitemia at 2.5 mg/kg, ip bid administered for 4 days measured on day 4 by Giemsa staining relative to control; assay type: functional; design: scale not given: the % may be the effect or the level left; details: route intraperitoneal
Outline: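 Male Swiss mice (20 ± 2 g) were infected on day 0 with 10^7 parasitized cells in 0.9% saline. Groups of 5 were dosed ip at 2.5 mg/kg twice a day from day 0 to day 3.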

Plasmodium falciparum [16] = experiment: Antiplasmodial activity against multi-drug resistant erythrocytic stage of Plasmodium falciparum K1 isolated from synchronized culture assessed as reduction in parasitemia at 5 X IC50 measured for 8 hrs by spectrophotometric analysis relative to control; assay type: functional; design: scale not given: the % may be the effect or the level left
Outline: (§5)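 K1 cultures were synchronized to an 8-h window with 5% D-sorbitol and held in 24-well plates at 0.8% parasitemia and 4% hematocrit. They received 8-h compound pulses (DMSO <0.5%) at successive points of the cycle, then three washes and culture to the ring stage of the next cycle. Fluorescence read at 497/520 nm; % growth inhibition versus DMSO control; chloroquine as positive control.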

Plasmodium falciparum [17] = experiment: Antiplasmodial activity against multi-drug resistant erythrocytic stage of Plasmodium falciparum K1 isolated from synchronized culture assessed as reduction in parasitemia at 5 X IC50 measured for 32 hrs by spectrophotometric analysis relative to control; assay type: functional; design: scale not given: the % may be the effect or the level left; outline: as §5
Plasmodium falciparum [18] = experiment: Antiplasmodial activity against multi-drug resistant Plasmodium falciparum K1 after 72 hrs by SYBR Green I dye-based fluorescence assay; details: K1, 72 h
[19] = Cytotoxicity against CHO cells assessed as cell viability after 24 hrs by MTT assay; assay type: cell-based, Cricetulus griseus; details: chinese hamster; outline: as §2
[20] = Cytotoxicity against human HepG2 cells expressing CD81 assessed as cell viability after 72 hrs by CellTiter-glo assay; assay type: cell-based

CC(C)(C)Nc1nc2cc(-c3ccc(Cl)cc3)sc2c(=O)[nH]1.O=C(O)/C=C/C(=O)O
CC50 at 72 h [1]: 15.6 µM
IC50 (Plasmodium falciparum [2]): 168 nM
IC50 (Plasmodium falciparum [3]): 800 nM
Ratio CC50/IC50 [4]: 93
IC50 (Plasmodium yoelii): 60 nM
CC50 at 72 h [5]: > 120 µM
Ratio CC50/IC50 [6]: >2000
Ratio CC50/IC50 [7]: 78

Cc1ccc(-c2cc3nc(NC(C)C)[nH]c(=O)c3s2)cc1
CC50 (HepG2): 49.4 µM
IC50 (Plasmodium falciparum [2]): 247 nM
IC50 (Plasmodium falciparum [3]): 800 nM
Ratio CC50/IC50 [4]: 202
IC50 (Leishmania donovani): > 10 µM
IC50 (Toxoplasma gondii): > 10 µM
Activity (Salmonella typhimurium [8]): Non-toxic
Activity (Salmonella typhimurium [9]): Non-toxic
Activity (Salmonella typhimurium [10]): Non-toxic
Activity (Salmonella typhimurium [11]): Non-toxic
DC50 [12]: > 25 mM
IC50 [13]: > 25 mM
IC50 [14]: > 250 µM
IC50 (Plasmodium falciparum [15]): 900 nM
Ratio CC50/IC50 [7]: 62

Cc1ccc(-c2cc3nc(NC(C)(C)C)[nH]c(=O)c3s2)cc1.Cl
CC50 at 72 h [1]: 24 µM
IC50 (Plasmodium falciparum [2]): 35 nM
IC50 (Plasmodium falciparum [3]): 45 nM
Ratio CC50/IC50 [4]: 686
Activity (Plasmodium berghei): 45%
Activity (Plasmodium falciparum [16]): 41%
Activity (Plasmodium falciparum [17]): 30%
IC50 (Plasmodium yoelii): 35 nM
CC50 at 72 h [5]: > 143 µM
Ratio CC50/IC50 [6]: >4086
Ratio CC50/IC50 [7]: 533

CC(C)(C)Nc1nc2cc(-c3ccc(Cl)cc3)sc2c(=O)[nH]1
CC50 (HepG2): 15 µM
IC50 (Plasmodium falciparum [2]): 344 nM
IC50 (Plasmodium falciparum [3]): 800 nM
Ratio CC50/IC50 [4]: 44
IC50 (Leishmania donovani): > 10 µM
IC50 (Toxoplasma gondii): > 10 µM
Activity (Salmonella typhimurium [8]): Non-toxic
Activity (Salmonella typhimurium [9]): Non-toxic
Activity (Salmonella typhimurium [10]): Non-toxic
Activity (Salmonella typhimurium [11]): Non-toxic
DC50 [12]: > 25 mM
IC50 [13]: > 25 mM
IC50 [14]: > 250 µM
IC50 (Plasmodium falciparum [15]): 800 nM
Ratio CC50/IC50 [7]: 19

CN(C)c1nc2cc(-n3cnc4cc(-c5ccc(Cl)cc5)sc4c3=O)ccc2n1CCCN1CCCC1
IC50 (Plasmodium falciparum [18]): < 10 µM

Cc1ccc(-c2cc3nc(NC(C)C)[nH]c(=O)c3s2)cc1.O=C(O)/C=C/C(=O)O
CC50 at 72 h [1]: 26.9 µM
IC50 (Plasmodium falciparum [2]; Plasmodium falciparum, 3D7, 72 h): 182 nM
IC50 (Plasmodium falciparum [3]): 800 nM
Ratio CC50/IC50 [4]: 148
IC50 (Plasmodium yoelii): 120 nM
CC50 at 72 h [5]: > 111 µM
Ratio CC50/IC50 [6]: >925
Ratio CC50/IC50 [7]: 135

CCN(CC)CCCC(C)Nc1ccnc2cc(Cl)ccc12 (centres undefined) [CHLOROQUINE]
CC50 at 24 h [19]: 155 µM
Activity (Plasmodium berghei): 85%
IC50 (Plasmodium yoelii): 1650 nM
CC50 at 72 h [20]: 1600 nM
IC50 [13]: 1.46 mM

Cc1ccc(-c2cc3nc(NC(C)(C)C)[nH]c(=O)c3s2)cc1
CC50 (HepG2): 25.6 µM
CC50 at 24 h [19]: 27.5 µM
IC50 (Plasmodium falciparum [2]): 140 nM
IC50 (Plasmodium falciparum [3]): 200 nM
Ratio CC50/IC50 [4]: 183
IC50 (Leishmania donovani): > 10 µM
IC50 (Toxoplasma gondii): > 10 µM
Activity (Salmonella typhimurium [8]): Non-toxic
Activity (Salmonella typhimurium [9]): Non-toxic
Activity (Salmonella typhimurium [10]): Non-toxic
Activity (Salmonella typhimurium [11]): Non-toxic
DC50 [12]: > 25 mM
IC50 [13]: 21.6 mM
IC50 [14]: > 500 µM
IC50 (Plasmodium falciparum [15]): 200 nM
Ratio CC50/IC50 [7]: 128
